Cneo AK release – Cryptococcus neoformans lysis via adenylate kinase release. lysis activity, % at 15 µM. 360,000 compounds, 0.2% hits. C. neoformans lysis, adenylate kinase release luminescence, 4 h; normalised: neutral wells 0, clomiphene wells 100;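 active = mean lysis activity across replicates of at least 80%, whatever share of replicates individually reach that level; inactive = mean lysis activity below 80%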
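Assay system: C. neoformans cells. Amount: yeast cell density of 5 × 10^6 cells/mL. Technique: AK luminescence. Buffer or medium: YPD. Times: static 4 h at 37 °C with compound, 1 h detection. Dosing: single-point compound dose. Read-out: lysis from increased AK signal.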
FN deposit inh – fibronectin deposition inhibition. AH1F fibroblasts, Alexa488-fibronectin deposition fluorescence, overnight. inhibition, % at 12.6 µM. 350,000 compounds, 0.086% hits. AID 743247;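 active = mean inhibition across replicates of 30% or more, regardless of how many single replicates reach that level; inconclusive = mean under 30% yet at least half of replicates reach 30%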;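 also: positive control wells lacked labelled fibronectin entirely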
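Material: AH1F fibroblast monolayer depositing Alexa488-labelled fibronectin into matrix | Input: 10000 AH1F cells/well | Medium: DMEM plus 2% serum, read in PBS | Reagent: Alexa488-fibronectin, 24 nM final in well | Compound dosing: One dose per compound, pinned | Schedule: 1 h adhesion, overnight exposure | Measured by: Fluorescence at 485 nm excitation, 525 nm emission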
DENV2 CPE – inhibitors of DENV2 cytopathic effect. DENV2-infected cells, cytopathic effect rescue, plate reader. CPE inhibition, % at 9.99 µM. 350,000 compounds, 1.7% hits; in the data active = CPE inhibition above about 20%, passing the limit was not always enough; inconclusive = no clear call, values can overlap the other calls; tested in BHK-21 cells;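 also: 0% = median of neutral control wells and 100% = median of positive control wells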
Xi reactivation – reactivates the inactive X chromosome in mouse fibroblasts; 360,000 compounds, 0.055% hits; AID 743238; activation, % at 7.58 µM; XiGFP mouse fibroblasts, % GFP-positive cells imaging, 3 d; cells co-treated with 5-aza-dC sensitizer; scaled so ellipticine positive control = 100%;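 active = mean normalized replicate activation at least 10% and every replicate at or above 10%; inconclusive = only one of the two criteria met; inactive = mean below 10% and not all replicates reach 10%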;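 also: 0% = median of on-plate neutral control wells and 100% = ellipticine 6 µM median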
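Material: SV40-immortalized XiGFP fibroblast cells, line 68-5-11 | Buffer or medium: DMEM containing 5-aza-dC | Dosing: One concentration, pinned | Times: 3 d treatment, 15 min room-temperature fixation | Controls: Ellipticine 6 µM positive control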
PGC1a acetyl inh – modulators of PGC1a acetylation; U2OS PGC1a acetylation, AlphaScreen anti-acetyl-lysine; with virally co-expressed GCN5 acetyltransferase; inhibition, % at 15.6 µM; 350,000 compounds, 0.17% hits;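 active = every replicate shows inhibition of at least 40%; inconclusive = mean inhibition at least 40% but some replicate below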;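 also: 0% = neutral control wells and 100% = positive control wells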
CFTR F508del cor – correctors of CFTR F508del function in bronchial epithelial cells. AID 720511. activity (quench increase), % at 7.58 µM. 350,000 compounds, 0.36% hits. CFBE cells, YFP halide quenching; stimulated with forskolin plus potentiator P3; % fluorescence drop versus neutral controls;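 active = mean added fluorescence quench of at least 8% versus neutral control, with both replicates also reaching 8%; inconclusive = only one of the mean or replicate conditions met; inactive = mean below 8% and not both replicates reaching 8%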;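 also: cells transiently co-express mutant CFTR-F508del with the halide-sensitive YFP; corrector assay measuring rescue of mutant channel to the surface after 24 h compound exposure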
Starred values were filed as active, the others as inactive. Only some compounds are listed: those with a hit (about 1.9% of all), similar ones and a draw of the others.

How did c1ccc(CCCCN2C(Nc3ccccc3)=NC[C@@H]2Cc2ccccc2)cc1 do in these assays?
Cneo AK release: 1; FN deposit inh: 8; DENV2 CPE: 24*; Xi reactivation: -1; PGC1a acetyl inh: -22; CFTR F508del cor: 0

What do the screens show for `Nc1cccc(Oc2c(F)c(F)c(Oc3cccc(N)c3)c(F)c2F)c1`?
Cneo AK release: -2; FN deposit inh: 24; DENV2 CPE: 9; Xi reactivation: 0; PGC1a acetyl inh: 3; CFTR F508del cor: -3

Results for Cc1ccc(S(=O)(=O)N(C)C[C@H]2Oc3ccc(NC(=O)c4ccncc4)cc3C(=O)N([C@H](C)CO)C[C@H]2C)cc1 ?
Cneo AK release: -2; DENV2 CPE: 42*; Xi reactivation: -1; PGC1a acetyl inh: 1; CFTR F508del cor: 1

Results for C[C@H](CO)N1C[C@H](C)[C@@H](CN(C)CC2CC2)Oc2c(NC(=O)Nc3ccc(C(F)(F)F)cc3)cccc2C1=O ?
Cneo AK release: -4; DENV2 CPE: -2; Xi reactivation: 0; PGC1a acetyl inh: -4; CFTR F508del cor: 2

What do the screens show for `COc1ccc2c(c1OC)OCC2C` (configuration not stated)?
Cneo AK release: -1; DENV2 CPE: 4; Xi reactivation: 0; CFTR F508del cor: 8.1*

What do the screens show for `O=S(=O)(c1ccccc1)N1CCN(Cc2cccc(OCCO)c2)CC1`?
Cneo AK release: 17; DENV2 CPE: -3; CFTR F508del cor: 0

How did COc1cc2c(cc1OC)CN(C(=O)CCOc1ccccc1C)CC2 do in these assays?
Cneo AK release: -3; FN deposit inh: 8; DENV2 CPE: 44*; Xi reactivation: 0; PGC1a acetyl inh: -22; CFTR F508del cor: 0

How did CC(C)Cc1ccc(CN2CC[C@@H](NS(=O)(=O)c3ccccc3)C2)cc1 do in these assays?
Cneo AK release: -5; DENV2 CPE: 2; PGC1a acetyl inh: 4; CFTR F508del cor: 5

What do the screens show for `CCCCNC(=O)c1cc2c(C)cc(C)cc2[nH]1`?
FN deposit inh: -5; DENV2 CPE: 57*; Xi reactivation: 0; CFTR F508del cor: 0

Results for O=C(NCC[C@H]1CC[C@H](NC(=O)c2cnccn2)[C@@H](CO)O1)Nc1ccc(F)cc1 ?
Cneo AK release: 1; FN deposit inh: -13; DENV2 CPE: 22*; Xi reactivation: 0; PGC1a acetyl inh: -5; CFTR F508del cor: 3

What do the screens show for `O=C(c1ccccc1F)N1CC[C@@H]2[C@H](CO)Nc3ccc(C#Cc4ccc(F)cc4)cc3[C@@H]21`?
Cneo AK release: 4; FN deposit inh: 0; DENV2 CPE: 26*; Xi reactivation: 0; PGC1a acetyl inh: 1; CFTR F508del cor: -1

How did CCNC(=O)C[C@@H]1CC[C@H]2[C@@H](COC[C@@H](O)CN2C(=O)Nc2ccc3c(c2)OCO3)O1 do in these assays?
Cneo AK release: -2; FN deposit inh: -1; DENV2 CPE: 13; Xi reactivation: 0; PGC1a acetyl inh: 14; CFTR F508del cor: 1

How did O=C1CNC[C@H]2[C@@H](c3ccc(-c4ccccc4F)cc3)[C@H](CO)N12 do in these assays?
FN deposit inh: -5; DENV2 CPE: 3; Xi reactivation: 0; PGC1a acetyl inh: 1; CFTR F508del cor: -2

Results for CO[C@@H]1CN(C)C(=O)c2cc(NC(=O)C3CCC3)ccc2OC[C@H](C)N(Cc2ccncc2)C[C@@H]1C ?
Cneo AK release: -8; FN deposit inh: -2; DENV2 CPE: 7; Xi reactivation: 0; PGC1a acetyl inh: 7; CFTR F508del cor: 3

Results for CO[C@H]1CN(C)C(=O)c2cc(NC(=O)c3cccc(F)c3)ccc2OC[C@@H](C)NC[C@H]1C ?
Cneo AK release: -5; FN deposit inh: 9; DENV2 CPE: 13; Xi reactivation: 0; PGC1a acetyl inh: -11; CFTR F508del cor: 2

What do the screens show for `O=C(c1ccccc1)N1CC2(C1)[C@H](c1ccccc1)[C@@H](CO)N2C(=O)CC1CC1`?
DENV2 CPE: 26*; Xi reactivation: 0; PGC1a acetyl inh: -1; CFTR F508del cor: -1

What do the screens show for `CC(=O)N(C)C[C@@H]1Oc2ccc(NC(=O)NC(C)C)cc2CC(=O)N(C)C[C@@H]1C`?
FN deposit inh: 8; Xi reactivation: 0

What do the screens show for `COc1ccc(CN(C)C[C@@H]2OCCCC[C@H](C)Oc3ccc(NC(=O)Cc4ccccc4)cc3C(=O)N([C@H](C)CO)C[C@@H]2C)cc1`?
Cneo AK release: -2; DENV2 CPE: 27*; Xi reactivation: 0; PGC1a acetyl inh: -5; CFTR F508del cor: 0

How did C[C@H]1CN([C@@H](C)CO)C(=O)c2cccc(NC(=O)Nc3ccccc3)c2O[C@H]1CN(C)C(=O)Nc1ccccc1 do in these assays?
Xi reactivation: 0; PGC1a acetyl inh: 6; CFTR F508del cor: -1

What do the screens show for `N#C[C@@H]1[C@H](c2ccccc2C2=CCCCC2)[C@@H](CO)N1C(=O)c1ccccn1`?
FN deposit inh: -1; DENV2 CPE: 27*; Xi reactivation: 0; PGC1a acetyl inh: -2; CFTR F508del cor: -1

Results for C[C@H]1CN([C@@H](C)CO)C(=O)c2cc(NS(C)(=O)=O)ccc2O[C@H]1CN(C)Cc1ccncc1 ?
Cneo AK release: 0; DENV2 CPE: -1; Xi reactivation: 0; PGC1a acetyl inh: -1; CFTR F508del cor: 0

How did CN(C)C(=O)COc1ccc2ccc(=O)oc2c1 do in these assays?
Cneo AK release: -1; FN deposit inh: 1

Results for O=C(CS(=O)c1ccccc1[N+](=O)[O-])Oc1ccc(Br)cc1 (configuration not stated) ?
FN deposit inh: 9; DENV2 CPE: -1; Xi reactivation: 0; PGC1a acetyl inh: -3; CFTR F508del cor: 0

What do the screens show for `CCCc1nc2c(=O)n(C)c(=O)nc-2n(C)n1`?
Cneo AK release: -12; FN deposit inh: 5; DENV2 CPE: -15; Xi reactivation: 6; PGC1a acetyl inh: 75*; CFTR F508del cor: -8
